Laboratory results taken from ChEMBL document CHEMBL2331331 (J Med Chem, 2013).
Calls of active or inactive are those of the source. No cut-off for these calls is given here.

Experiments:
[1] = AUC (0 to 24 hrs) in Sprague-Dawley rat at 10 mg/kg/day, po; format: ADME, organism-based; set-up: dose 10 mg/kg/day, time < 24 hr, route oral; conditions: plasma
Mus musculus = test: Inhibition of FLT3-ITD mutant in human MV4-11 cells xenografted in NOD-SCID mouse assessed as inhibition of STAT5 phosphorylation at 10 mg/kg/day, po after 3 days by immunostaining method relative to vehicle-treated control; format: functional, organism-based
Summary of the method: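 Mice (NOD-SCID) bearing sc MV4-11 tumors given 10 mg/kg/d by oral gavage. Tumors removed after 2–4 days and formalin-fixed. Sections immunostained for Ki67 (proliferation) or p-STAT5, or TUNEL-stained (apoptosis). Imaged by light microscopy and compared with vehicle group.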

MV4-11 [2] = test: Antitumor activity against FLT3-ITD-positive human MV4-11 cells xenografted in NOD-SCID mouse assessed as tumor regression at 10 mg/kg/day, po administered 18 days measured every 3 days for 18 days; format: functional, organism-based
Summary of the method: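 NOD-SCID mice (5–6 weeks) implanted sc with 1 × 10⁸/mL MV4-11 cells (100 μL) in serum-free medium. Grouped at 300–500 mm³, six per group, then dosed orally once daily for 18 days. Vehicle was 12.5% castor oil, 12.5% ethanol, 75% water. Tumor volume = long × short²/2, measured every 3 d.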

[3] = target: T1, Receptor-type tyrosine-protein kinase FLT3 (Homo sapiens, UniProt P36888); test: Inhibition of FLT3 in human MV4-11 cells assessed as inhibition of Erk1/2 phosphorylation after 20 hrs by Western blotting analysis; format: cell-based
T1 sequence (P36888 whole entry): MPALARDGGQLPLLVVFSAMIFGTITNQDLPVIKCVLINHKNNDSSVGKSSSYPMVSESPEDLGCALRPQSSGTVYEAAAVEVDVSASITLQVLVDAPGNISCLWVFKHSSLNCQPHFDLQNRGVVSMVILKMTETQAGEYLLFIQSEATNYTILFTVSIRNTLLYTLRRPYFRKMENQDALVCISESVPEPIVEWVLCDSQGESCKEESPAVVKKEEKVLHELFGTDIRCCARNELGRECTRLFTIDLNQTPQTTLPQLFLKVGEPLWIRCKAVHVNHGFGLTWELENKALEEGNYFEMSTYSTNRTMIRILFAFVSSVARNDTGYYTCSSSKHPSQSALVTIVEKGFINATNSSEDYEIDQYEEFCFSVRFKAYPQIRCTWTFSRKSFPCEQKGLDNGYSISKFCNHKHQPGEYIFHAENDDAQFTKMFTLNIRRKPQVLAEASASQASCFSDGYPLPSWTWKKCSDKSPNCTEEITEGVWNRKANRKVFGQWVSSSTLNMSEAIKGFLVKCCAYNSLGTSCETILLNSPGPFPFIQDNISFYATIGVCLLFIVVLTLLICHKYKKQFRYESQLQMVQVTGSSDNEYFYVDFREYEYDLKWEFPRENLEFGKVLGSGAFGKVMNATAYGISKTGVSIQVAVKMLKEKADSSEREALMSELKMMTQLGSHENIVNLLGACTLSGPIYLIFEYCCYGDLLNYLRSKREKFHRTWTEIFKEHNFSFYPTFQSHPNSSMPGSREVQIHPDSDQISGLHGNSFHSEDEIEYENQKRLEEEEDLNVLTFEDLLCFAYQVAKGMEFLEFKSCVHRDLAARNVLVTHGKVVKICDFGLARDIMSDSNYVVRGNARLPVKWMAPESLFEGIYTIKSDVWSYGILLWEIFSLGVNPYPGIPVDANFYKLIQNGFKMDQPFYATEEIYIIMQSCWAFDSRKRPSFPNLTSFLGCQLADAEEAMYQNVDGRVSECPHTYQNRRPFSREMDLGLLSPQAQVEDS

[4] = target: T1, Receptor-type tyrosine-protein kinase FLT3; test: Inhibition of FLT3 phosphorylation in human MV4-11 cells after 20 hrs by Western blotting analysis; format: cell-based
MV4-11 [5] = test: Antitumor activity against human MV4-11 cells xenografted in mouse at 5 mg/kg/day, po after 18 days; format: functional, organism-based
Summary of the method: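 MV4-11 sc xenograft mice dosed daily by mouth once tumors reached about 400 mm³, three mice per group; tumor volume followed.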

MV4-11 [6] = test: Induction of apoptosis in human MV4-11 cells assessed as early apoptotic cells at 0.03 uM after 24 hrs by annexin V-FITC/propidium iodide staining-based FACS flow cytometric analysis (reference value: 1.61%); format: functional
MV4-11 [7] = test: Induction of apoptosis in human MV4-11 cells assessed as late apoptotic cells at 0.1 uM after 24 hrs by annexin V-FITC/propidium iodide staining-based FACS flow cytometric analysis (reference value: 4.28%); format: functional
MV4-11 [8] = test: Induction of apoptosis in human MV4-11 cells assessed as late apoptotic cells at 0.003 uM after 24 hrs by annexin V-FITC/propidium iodide staining-based FACS flow cytometric analysis (reference value: 4.28%); format: functional
MV4-11 [9] = test: Induction of apoptosis in human MV4-11 cells assessed as late apoptotic cells at 0.001 uM after 24 hrs by annexin V-FITC/propidium iodide staining-based FACS flow cytometric analysis (reference value: 4.28%); format: functional
[10] = Cytotoxicity against human SK cells assessed as growth inhibition after 72 hrs by MTT assay
KARPAS-299 = test: Cytotoxicity against human KARPAS299 cells assessed as growth inhibition after 72 hrs by MTT assay; conditions: KARPAS-299, 72 h
A549 = test: Cytotoxicity against human A549 cells assessed as growth inhibition after 72 hrs by MTT assay; conditions: A549, 72 h
Bel-7402 = test: Cytotoxicity against human Bel7402 cells assessed as growth inhibition after 72 hrs by MTT assay; conditions: Bel-7402, 72 h
TT = test: Cytotoxicity against human TT cells assessed as growth inhibition after 72 hrs by MTT assay
MDA-MB-468 = test: Cytotoxicity against human MDA-MB-468 cells assessed as growth inhibition after 72 hrs by MTT assay; conditions: MDA-MB-468, 72 h
[11] = Inhibition of ERK (unknown origin); set-up: species or system Homo sapiens
[12] = target: Serine/threonine-protein kinase PAK 4 (Homo sapiens, UniProt O96013); test: Inhibition of PAK4 (unknown origin)
Sequence of Serine/threonine-protein kinase PAK 4 (O96013 whole entry): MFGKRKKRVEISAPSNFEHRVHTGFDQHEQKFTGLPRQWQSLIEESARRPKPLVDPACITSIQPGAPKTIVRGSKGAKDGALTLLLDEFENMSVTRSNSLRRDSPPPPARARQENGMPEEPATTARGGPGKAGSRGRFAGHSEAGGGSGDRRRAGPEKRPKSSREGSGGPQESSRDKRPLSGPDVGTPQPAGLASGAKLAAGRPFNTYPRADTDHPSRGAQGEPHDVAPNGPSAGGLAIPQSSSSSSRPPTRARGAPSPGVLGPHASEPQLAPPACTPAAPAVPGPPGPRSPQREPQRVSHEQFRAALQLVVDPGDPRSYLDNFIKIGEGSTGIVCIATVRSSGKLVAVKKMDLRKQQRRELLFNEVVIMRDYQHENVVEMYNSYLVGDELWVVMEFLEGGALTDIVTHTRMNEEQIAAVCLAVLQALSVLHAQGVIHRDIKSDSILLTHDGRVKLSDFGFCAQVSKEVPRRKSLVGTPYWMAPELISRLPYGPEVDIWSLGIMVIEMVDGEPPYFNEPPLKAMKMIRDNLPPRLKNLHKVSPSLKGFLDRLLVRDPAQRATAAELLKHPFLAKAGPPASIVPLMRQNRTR
Summary of the method: (§1)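 Single selected panel of recombinant human protein kinases, screened in vitro. The value reported is the IC50 against each kinase.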

[13] = target: Serine/threonine-protein kinase PAK 1 (Homo sapiens, UniProt Q13153); test: Inhibition of PAK1 (unknown origin)
Sequence of Serine/threonine-protein kinase PAK 1 (Q13153 whole entry): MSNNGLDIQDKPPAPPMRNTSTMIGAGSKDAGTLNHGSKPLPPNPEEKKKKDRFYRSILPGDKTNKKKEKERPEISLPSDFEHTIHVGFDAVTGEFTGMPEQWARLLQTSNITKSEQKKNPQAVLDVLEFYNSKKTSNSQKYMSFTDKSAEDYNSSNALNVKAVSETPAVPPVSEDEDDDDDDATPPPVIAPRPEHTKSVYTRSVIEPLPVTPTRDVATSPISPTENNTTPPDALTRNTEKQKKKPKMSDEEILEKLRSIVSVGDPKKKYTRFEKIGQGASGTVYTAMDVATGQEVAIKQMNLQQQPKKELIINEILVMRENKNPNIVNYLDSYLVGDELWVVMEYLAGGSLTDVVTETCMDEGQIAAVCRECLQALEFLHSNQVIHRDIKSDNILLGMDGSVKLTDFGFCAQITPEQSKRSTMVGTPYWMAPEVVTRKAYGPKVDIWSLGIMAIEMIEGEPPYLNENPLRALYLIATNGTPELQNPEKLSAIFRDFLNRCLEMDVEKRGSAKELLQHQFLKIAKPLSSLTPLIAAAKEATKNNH

[14] = target: Insulin-like growth factor 1 receptor (Homo sapiens, UniProt P08069); test: Inhibition of IGF1R (unknown origin)
Sequence of Insulin-like growth factor 1 receptor (P08069 31-736 limits assumed): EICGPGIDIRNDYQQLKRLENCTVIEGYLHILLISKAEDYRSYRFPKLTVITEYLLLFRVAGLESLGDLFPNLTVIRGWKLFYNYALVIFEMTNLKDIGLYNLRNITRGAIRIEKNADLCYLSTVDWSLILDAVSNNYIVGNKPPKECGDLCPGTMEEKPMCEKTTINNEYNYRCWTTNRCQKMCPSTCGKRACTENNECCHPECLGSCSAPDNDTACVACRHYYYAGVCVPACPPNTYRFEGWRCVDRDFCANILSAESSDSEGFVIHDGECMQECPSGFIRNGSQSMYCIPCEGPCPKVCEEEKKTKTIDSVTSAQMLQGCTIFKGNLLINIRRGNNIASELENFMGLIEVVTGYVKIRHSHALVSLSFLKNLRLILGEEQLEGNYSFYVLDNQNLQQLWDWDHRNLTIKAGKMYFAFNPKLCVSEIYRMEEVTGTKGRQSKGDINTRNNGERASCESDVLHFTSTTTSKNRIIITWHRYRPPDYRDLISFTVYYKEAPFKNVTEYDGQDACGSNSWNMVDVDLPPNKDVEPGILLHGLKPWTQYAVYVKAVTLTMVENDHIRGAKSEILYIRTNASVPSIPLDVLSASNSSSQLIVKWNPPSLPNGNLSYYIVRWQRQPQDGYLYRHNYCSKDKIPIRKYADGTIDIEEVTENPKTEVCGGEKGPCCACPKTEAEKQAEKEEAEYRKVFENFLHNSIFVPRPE
Sequence of Insulin-like growth factor 1 receptor (P08069 741-1367 limits assumed): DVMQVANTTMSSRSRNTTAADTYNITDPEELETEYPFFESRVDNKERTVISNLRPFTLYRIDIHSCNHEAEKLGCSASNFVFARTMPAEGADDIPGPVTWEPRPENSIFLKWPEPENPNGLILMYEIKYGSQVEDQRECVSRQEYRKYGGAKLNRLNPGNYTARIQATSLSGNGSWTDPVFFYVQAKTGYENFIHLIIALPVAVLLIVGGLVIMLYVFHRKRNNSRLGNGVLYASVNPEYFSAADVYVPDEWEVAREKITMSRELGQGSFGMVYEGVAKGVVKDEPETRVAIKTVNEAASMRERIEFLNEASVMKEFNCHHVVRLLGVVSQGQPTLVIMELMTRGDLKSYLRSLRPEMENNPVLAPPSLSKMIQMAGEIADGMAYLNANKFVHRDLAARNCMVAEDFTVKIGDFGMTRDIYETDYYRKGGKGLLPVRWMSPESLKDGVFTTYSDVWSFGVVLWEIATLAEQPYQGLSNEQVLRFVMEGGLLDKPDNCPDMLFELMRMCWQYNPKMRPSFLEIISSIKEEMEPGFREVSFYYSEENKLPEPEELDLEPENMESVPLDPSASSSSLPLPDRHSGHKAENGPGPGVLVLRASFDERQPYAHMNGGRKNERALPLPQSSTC

Myotonin-protein kinase = Myotonin-protein kinase (Homo sapiens, UniProt Q09013); test: Inhibition of DMPK (unknown origin)
[15] = target: Serine/threonine-protein kinase PLK1 (Homo sapiens, UniProt P53350); test: Inhibition of PLK1 (unknown origin)
Sequence of Serine/threonine-protein kinase PLK1 (P53350 whole entry): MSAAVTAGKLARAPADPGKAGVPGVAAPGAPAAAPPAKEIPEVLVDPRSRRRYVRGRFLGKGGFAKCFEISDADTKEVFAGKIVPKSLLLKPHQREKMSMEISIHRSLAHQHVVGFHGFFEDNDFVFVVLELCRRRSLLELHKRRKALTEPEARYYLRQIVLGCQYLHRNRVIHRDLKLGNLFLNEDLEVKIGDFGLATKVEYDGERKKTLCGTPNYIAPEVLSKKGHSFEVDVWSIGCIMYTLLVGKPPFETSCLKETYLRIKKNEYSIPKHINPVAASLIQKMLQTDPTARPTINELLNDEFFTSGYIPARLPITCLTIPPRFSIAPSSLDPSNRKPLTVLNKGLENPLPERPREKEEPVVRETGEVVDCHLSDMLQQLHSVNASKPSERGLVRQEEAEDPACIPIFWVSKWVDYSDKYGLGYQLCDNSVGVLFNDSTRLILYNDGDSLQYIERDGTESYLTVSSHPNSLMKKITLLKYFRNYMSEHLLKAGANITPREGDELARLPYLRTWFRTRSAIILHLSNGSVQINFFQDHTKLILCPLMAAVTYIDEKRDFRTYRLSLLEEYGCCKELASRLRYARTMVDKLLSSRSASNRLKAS

[16] = target: Fibroblast growth factor receptor 2 (Homo sapiens, UniProt P21802); test: Inhibition of FGFR2 (unknown origin)
Sequence of Fibroblast growth factor receptor 2 (P21802 whole entry): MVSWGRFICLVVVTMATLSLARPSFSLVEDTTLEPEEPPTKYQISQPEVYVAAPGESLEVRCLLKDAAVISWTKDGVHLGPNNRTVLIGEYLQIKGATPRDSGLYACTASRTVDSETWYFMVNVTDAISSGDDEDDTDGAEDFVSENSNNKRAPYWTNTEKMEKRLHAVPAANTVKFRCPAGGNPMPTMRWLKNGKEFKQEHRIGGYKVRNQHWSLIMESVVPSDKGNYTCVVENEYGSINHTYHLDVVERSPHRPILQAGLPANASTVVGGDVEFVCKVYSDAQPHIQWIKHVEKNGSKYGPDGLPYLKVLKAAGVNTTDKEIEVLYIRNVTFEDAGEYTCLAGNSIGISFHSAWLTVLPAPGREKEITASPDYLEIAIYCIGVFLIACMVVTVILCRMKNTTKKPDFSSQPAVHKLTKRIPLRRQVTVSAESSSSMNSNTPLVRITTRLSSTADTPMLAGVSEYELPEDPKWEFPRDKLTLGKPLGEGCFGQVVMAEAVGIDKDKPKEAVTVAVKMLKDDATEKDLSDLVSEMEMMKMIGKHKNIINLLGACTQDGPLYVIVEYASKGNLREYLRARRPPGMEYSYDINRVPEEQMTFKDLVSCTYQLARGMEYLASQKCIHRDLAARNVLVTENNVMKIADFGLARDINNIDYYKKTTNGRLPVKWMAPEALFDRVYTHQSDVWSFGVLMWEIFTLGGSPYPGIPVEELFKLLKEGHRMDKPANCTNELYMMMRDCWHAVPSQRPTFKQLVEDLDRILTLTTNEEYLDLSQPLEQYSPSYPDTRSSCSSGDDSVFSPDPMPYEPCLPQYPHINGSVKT

[17] = target: Platelet-derived growth factor receptor beta (Homo sapiens, UniProt P09619); test: Inhibition of PDGFRbeta (unknown origin); summary of the method: as §1
Sequence of Platelet-derived growth factor receptor beta (P09619 whole entry): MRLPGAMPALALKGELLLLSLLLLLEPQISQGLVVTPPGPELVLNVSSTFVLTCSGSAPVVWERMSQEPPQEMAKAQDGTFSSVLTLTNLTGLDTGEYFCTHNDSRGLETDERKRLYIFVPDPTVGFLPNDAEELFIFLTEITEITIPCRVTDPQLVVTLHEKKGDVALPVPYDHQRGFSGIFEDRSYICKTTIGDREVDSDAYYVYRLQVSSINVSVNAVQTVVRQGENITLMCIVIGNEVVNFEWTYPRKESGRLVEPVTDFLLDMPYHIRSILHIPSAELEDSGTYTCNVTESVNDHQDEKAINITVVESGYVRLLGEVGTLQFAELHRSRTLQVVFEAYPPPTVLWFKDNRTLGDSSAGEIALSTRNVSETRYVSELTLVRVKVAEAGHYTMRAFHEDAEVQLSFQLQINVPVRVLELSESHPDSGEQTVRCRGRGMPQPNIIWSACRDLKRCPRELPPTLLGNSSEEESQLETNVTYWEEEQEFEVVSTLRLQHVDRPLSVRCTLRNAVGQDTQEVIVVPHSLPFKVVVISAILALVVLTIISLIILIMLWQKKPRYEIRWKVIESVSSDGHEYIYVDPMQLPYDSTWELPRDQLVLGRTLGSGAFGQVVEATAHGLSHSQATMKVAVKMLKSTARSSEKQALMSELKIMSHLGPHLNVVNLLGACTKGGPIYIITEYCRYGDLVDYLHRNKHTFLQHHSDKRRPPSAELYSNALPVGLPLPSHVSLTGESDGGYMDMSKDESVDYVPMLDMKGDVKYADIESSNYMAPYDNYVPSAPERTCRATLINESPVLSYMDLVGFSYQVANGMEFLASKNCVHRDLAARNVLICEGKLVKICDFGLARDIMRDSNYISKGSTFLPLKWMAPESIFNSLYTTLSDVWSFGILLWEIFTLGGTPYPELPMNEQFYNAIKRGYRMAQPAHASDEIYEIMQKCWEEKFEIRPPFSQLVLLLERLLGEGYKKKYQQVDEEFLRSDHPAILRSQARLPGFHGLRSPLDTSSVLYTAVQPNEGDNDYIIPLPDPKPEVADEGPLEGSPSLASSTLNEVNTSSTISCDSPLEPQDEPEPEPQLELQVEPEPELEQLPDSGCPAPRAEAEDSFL

AUC at 24 h [1]: 319 µg·h/mL
IC50 [3]: 0.001 µM
IC50 [4]: 0.003 µM
IC50 [11]: > 10 µM
IC50 [12]: > 10 µM
IC50 [13]: > 10 µM
IC50 [14]: > 10 µM
IC50 (Myotonin-protein kinase): > 10 µM
IC50 [15]: > 10 µM
IC50 [16]: 1.81 µM
IC50 [17]: 0.408 µM
SMILES: O=C(Nc1ccc(Oc2ncnc3[nH]ncc23)cc1)Nc1ccc(Cl)c(C(F)(F)F)c1
inhibition (Mus musculus): Active
Activity (MV4-11 [2]): Active
Activity (MV4-11 [5]): Active
Activity (MV4-11 [6]): 8.93%
Activity (MV4-11 [7]): 25.8%
Activity (MV4-11 [8]): 7.11%
Activity (MV4-11 [9]): 5.5%
IC50 [10]: > 10 µM
IC50 (KARPAS-299): > 10 µM
IC50 (A549): > 10 µM
IC50 (Bel-7402): > 10 µM
IC50 (TT): 3.42 µM
IC50 (MDA-MB-468): 6.68 µM
